Legend:
[1] = molecular target: Dual specificity mitogen-activated protein kinase kinase 1 (Homo sapiens) (UniProt Q02750); test: Inhibition of MKK1 at 1 uM relative to control
[2] = molecular target: T1, Serine/threonine-protein kinase B-raf (Homo sapiens, UniProt P15056, V600E); test: Inhibition of BRAF V600E mutant-mediated ERK phosphorylation in human WM266.4 cells; type: cell-based
Method in brief: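 Cellular pathway read-out: ERK phosphorylation (pERK) was measured in WM266.4 melanoma cells and reported as an IC50.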

[3] = molecular target: Homeodomain-interacting protein kinase 3 (Homo sapiens) (UniProt Q9H422); test: Inhibition of HIPK3 at 1 uM relative to control
Chain of Homeodomain-interacting protein kinase 3 (Homo sapiens) (Q9H422 whole entry, looked up): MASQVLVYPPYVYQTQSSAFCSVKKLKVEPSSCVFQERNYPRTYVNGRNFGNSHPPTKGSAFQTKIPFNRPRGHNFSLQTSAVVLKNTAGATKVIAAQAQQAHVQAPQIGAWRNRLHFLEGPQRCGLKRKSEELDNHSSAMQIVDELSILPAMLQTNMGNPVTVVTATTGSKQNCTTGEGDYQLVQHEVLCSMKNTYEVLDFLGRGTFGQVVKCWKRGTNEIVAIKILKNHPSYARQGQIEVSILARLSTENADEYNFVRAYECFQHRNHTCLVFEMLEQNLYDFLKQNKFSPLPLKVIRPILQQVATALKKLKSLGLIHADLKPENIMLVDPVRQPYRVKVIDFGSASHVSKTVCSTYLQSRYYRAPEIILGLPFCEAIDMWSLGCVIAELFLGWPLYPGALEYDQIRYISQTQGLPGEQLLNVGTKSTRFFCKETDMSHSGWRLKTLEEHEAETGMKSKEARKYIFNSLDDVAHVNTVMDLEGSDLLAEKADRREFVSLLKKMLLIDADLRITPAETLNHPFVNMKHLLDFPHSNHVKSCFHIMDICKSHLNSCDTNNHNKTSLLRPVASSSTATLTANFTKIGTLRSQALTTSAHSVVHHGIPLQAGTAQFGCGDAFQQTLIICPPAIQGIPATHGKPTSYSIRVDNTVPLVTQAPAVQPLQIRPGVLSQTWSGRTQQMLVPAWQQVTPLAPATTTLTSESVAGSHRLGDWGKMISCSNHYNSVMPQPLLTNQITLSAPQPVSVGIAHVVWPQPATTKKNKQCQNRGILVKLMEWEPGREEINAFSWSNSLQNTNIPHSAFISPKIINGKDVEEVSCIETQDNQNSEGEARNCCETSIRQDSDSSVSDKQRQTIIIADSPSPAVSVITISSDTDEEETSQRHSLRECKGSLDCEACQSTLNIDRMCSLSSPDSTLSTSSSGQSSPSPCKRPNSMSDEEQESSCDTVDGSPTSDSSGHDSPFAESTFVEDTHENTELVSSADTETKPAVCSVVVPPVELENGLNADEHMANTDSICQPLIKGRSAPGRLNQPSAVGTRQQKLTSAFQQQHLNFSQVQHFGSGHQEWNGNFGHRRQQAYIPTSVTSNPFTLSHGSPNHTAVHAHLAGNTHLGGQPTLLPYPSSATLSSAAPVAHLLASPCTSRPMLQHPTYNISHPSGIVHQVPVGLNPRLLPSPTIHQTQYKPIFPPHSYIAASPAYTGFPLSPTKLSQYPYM

[4] = molecular target: T2, Serine/threonine-protein kinase Chk1 (Homo sapiens) (UniProt O14757); test: Inhibition of CHK1 at 1 uM relative to control
T2 sequence (whole entry): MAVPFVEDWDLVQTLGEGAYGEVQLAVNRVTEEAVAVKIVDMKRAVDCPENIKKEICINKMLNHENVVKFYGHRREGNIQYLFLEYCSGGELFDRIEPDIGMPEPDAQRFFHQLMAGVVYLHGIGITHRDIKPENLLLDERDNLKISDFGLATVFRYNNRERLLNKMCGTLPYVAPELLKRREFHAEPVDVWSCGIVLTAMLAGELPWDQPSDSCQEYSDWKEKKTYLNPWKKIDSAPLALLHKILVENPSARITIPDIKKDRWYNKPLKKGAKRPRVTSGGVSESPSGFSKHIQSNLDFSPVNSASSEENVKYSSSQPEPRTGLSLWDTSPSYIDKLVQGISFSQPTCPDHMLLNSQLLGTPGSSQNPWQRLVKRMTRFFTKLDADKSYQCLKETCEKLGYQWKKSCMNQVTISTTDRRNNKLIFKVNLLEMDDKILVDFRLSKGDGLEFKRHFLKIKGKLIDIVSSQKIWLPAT

[5] = molecular target: Calcium/calmodulin-dependent protein kinase kinase 2 (Homo sapiens) (UniProt Q96RR4); test: Inhibition of CAMKKb at 1 uM relative to control
[6] = molecular target: T3, MAP kinase-activated protein kinase 5 (Homo sapiens) (UniProt Q8IW41); test: Inhibition of PRAK at 1 uM relative to control
T3 sequence (whole entry): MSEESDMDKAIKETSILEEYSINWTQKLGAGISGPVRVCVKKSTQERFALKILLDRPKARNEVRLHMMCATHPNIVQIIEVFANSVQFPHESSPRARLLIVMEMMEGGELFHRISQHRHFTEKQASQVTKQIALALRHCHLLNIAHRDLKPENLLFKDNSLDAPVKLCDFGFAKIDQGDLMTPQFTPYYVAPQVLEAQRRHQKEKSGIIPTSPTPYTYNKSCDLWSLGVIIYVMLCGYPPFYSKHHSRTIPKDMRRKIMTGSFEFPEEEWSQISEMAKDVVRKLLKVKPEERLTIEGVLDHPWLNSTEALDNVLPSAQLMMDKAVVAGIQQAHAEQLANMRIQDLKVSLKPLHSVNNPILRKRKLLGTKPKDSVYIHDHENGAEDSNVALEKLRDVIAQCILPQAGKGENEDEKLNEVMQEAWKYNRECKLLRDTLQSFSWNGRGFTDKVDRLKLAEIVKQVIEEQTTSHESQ

[7] = molecular target: Protein kinase C alpha type (Homo sapiens) (UniProt P17252); test: Inhibition of PKCalpha at 1 uM relative to control
[8] = molecular target: Ribosomal protein S6 kinase alpha-1 (Homo sapiens) (UniProt Q15418); test: Inhibition of RSK1 at 1 uM relative to control
[9] = molecular target: Mitogen-activated protein kinase 1 (Homo sapiens) (UniProt P28482); test: Inhibition of ERK2 at 1 uM relative to control
[10] = molecular target: MAP kinase-interacting serine/threonine-protein kinase 2 (Homo sapiens) (UniProt Q9HBH9); test: Inhibition of MNK2 at 1 uM relative to control
[11] = molecular target: Mitogen-activated protein kinase 11 (Homo sapiens) (UniProt Q15759); test: Inhibition of p38beta at 1 uM relative to control
Chain of Mitogen-activated protein kinase 11 (Homo sapiens) (Q15759 whole entry): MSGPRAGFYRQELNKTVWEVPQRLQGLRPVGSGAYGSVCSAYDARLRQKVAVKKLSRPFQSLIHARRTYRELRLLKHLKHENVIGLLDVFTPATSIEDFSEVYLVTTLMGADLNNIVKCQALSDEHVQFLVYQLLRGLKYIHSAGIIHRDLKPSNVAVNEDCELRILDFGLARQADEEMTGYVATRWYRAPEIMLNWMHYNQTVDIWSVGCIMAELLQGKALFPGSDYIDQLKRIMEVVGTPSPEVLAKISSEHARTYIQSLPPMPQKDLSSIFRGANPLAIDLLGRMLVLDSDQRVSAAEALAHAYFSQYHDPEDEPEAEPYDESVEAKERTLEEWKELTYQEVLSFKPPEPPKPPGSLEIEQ

[12] = molecular target: Serine/threonine-protein kinase N2 (Homo sapiens) (UniProt Q16513); test: Inhibition of PRK2 at 1 uM relative to control
[13] = molecular target: Aurora kinase B (Homo sapiens) (UniProt Q96GD4); test: Inhibition of Aurora B at 1 uM relative to control
[14] = molecular target: Mitogen-activated protein kinase 3 (Homo sapiens) (UniProt P27361); test: Inhibition of ERK1 at 1 uM relative to control
Chain of Mitogen-activated protein kinase 3 (Homo sapiens) (P27361 whole entry): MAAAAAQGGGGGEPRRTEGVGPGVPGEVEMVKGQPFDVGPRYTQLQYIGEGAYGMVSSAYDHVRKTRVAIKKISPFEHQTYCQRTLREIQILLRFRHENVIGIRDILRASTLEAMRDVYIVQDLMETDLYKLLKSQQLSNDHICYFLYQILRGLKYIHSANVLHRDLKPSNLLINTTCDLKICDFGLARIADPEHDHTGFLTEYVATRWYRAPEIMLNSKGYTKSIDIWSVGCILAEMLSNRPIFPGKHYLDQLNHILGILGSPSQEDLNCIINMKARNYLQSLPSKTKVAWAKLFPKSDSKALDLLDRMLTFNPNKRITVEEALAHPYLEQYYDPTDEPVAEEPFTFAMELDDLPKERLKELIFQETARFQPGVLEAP

[15] = molecular target: Mitogen-activated protein kinase 9 (Homo sapiens) (UniProt P45984); test: Inhibition of JNK2 at 1 uM relative to control
Chain of Mitogen-activated protein kinase 9 (Homo sapiens) (P45984 whole entry, looked up): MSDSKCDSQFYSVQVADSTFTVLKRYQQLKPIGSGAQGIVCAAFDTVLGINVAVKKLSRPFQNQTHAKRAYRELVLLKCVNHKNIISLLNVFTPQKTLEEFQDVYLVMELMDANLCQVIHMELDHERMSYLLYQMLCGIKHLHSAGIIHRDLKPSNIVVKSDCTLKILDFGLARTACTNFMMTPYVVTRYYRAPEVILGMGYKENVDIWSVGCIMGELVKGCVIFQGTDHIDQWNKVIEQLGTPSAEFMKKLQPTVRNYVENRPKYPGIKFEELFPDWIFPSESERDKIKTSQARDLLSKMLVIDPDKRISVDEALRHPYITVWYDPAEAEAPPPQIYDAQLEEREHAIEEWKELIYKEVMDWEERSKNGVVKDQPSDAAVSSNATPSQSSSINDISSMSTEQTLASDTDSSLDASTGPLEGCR

[16] = molecular target: Rho-associated protein kinase 2 (Homo sapiens) (UniProt O75116); test: Inhibition of ROCK2 at 1 uM relative to control
[17] = molecular target: T4, Serine/threonine-protein kinase Nek2 (Homo sapiens) (UniProt P51955); test: Inhibition of NEK2a at 1 uM relative to control
T4 sequence (whole entry): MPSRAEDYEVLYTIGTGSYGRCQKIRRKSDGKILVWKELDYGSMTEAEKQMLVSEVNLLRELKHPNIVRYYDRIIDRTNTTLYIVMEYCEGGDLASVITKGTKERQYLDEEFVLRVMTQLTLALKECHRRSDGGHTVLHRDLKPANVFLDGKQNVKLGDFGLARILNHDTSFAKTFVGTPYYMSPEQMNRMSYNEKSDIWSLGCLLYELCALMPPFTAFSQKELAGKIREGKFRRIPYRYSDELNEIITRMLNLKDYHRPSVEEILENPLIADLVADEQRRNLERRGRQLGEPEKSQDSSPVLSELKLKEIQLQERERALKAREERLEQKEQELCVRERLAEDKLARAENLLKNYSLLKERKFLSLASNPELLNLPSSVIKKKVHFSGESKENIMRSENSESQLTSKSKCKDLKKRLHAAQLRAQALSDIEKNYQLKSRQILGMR

[18] = molecular target: RAC-alpha serine/threonine-protein kinase (Homo sapiens) (UniProt P31749); test: Inhibition of PKBalpha at 1 uM relative to control
Chain of RAC-alpha serine/threonine-protein kinase (Homo sapiens) (P31749 whole entry): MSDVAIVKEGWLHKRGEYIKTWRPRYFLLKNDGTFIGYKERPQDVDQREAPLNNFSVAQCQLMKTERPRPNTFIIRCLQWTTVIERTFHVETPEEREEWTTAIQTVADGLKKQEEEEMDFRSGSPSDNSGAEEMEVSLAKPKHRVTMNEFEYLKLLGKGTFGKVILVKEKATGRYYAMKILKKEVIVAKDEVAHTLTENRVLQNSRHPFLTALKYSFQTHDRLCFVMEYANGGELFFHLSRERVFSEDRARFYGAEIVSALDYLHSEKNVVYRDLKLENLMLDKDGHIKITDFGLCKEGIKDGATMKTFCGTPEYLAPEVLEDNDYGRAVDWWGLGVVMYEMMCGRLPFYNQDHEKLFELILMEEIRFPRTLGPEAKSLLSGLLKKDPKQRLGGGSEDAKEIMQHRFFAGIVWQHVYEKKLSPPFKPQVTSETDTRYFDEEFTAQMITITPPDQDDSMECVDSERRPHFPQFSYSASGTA

[19] = molecular target: Homeodomain-interacting protein kinase 2 (Homo sapiens) (UniProt Q9H2X6); test: Inhibition of HIPK2 at 1 uM relative to control
Chain of Homeodomain-interacting protein kinase 2 (Homo sapiens) (Q9H2X6 whole entry, looked up): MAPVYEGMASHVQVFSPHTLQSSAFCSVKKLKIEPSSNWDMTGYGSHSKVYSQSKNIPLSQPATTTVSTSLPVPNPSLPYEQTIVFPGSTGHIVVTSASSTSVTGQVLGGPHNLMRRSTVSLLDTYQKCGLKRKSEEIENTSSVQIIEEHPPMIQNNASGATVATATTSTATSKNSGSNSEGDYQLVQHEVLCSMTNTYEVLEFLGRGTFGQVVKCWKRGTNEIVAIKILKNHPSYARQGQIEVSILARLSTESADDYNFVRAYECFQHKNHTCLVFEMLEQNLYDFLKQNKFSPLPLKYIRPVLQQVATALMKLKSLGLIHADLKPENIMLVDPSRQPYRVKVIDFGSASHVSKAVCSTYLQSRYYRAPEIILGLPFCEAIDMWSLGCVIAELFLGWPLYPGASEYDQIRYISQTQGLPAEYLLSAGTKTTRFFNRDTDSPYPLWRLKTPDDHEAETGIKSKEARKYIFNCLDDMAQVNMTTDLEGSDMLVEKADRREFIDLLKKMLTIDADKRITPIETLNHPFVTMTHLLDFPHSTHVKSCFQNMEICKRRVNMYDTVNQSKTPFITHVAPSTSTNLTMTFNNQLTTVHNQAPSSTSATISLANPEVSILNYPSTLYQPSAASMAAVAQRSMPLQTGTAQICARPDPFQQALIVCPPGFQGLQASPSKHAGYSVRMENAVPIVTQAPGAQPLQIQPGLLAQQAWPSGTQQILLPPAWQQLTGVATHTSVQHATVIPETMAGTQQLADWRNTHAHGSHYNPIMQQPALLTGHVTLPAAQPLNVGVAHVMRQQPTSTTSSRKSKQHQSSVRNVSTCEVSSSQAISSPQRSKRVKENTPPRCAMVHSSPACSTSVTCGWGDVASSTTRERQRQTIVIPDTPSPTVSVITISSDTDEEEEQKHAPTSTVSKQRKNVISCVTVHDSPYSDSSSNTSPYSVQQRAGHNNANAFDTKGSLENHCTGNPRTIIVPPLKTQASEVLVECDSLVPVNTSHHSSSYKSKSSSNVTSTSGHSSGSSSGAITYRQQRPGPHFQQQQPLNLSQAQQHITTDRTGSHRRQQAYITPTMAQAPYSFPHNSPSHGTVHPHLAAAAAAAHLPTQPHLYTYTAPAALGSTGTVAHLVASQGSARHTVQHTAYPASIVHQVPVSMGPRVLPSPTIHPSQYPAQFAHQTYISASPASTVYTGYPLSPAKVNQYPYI

[20] = molecular target: T1, Serine/threonine-protein kinase B-raf; test: Inhibition of BRAF V600E mutant
Method in brief: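 Purified, isolated V600E BRAF enzyme assayed in vitro; potency reported as IC50.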

[21] = molecular target: Mitogen-activated protein kinase 8 (Homo sapiens) (UniProt P45983); test: Inhibition of JNK1 at 1 uM relative to control
[22] = molecular target: Mitogen-activated protein kinase 10 (Homo sapiens) (UniProt P53779); test: Inhibition of JNK3 at 1 uM relative to control
Chain of Mitogen-activated protein kinase 10 (Homo sapiens) (P53779 whole entry): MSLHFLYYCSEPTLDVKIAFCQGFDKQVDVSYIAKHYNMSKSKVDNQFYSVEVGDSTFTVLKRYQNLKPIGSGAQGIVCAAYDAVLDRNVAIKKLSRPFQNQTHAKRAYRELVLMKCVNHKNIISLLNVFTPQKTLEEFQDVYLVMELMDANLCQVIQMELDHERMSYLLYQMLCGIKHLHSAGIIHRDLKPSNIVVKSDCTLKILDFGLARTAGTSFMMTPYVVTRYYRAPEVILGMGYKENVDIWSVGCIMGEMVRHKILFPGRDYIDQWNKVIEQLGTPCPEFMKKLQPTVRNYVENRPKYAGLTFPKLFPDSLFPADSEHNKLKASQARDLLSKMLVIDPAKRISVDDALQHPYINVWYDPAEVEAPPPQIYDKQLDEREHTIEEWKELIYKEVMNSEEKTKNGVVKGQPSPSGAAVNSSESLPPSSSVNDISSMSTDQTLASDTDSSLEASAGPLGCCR

[23] = molecular target: Myosin light chain kinase, smooth muscle (Homo sapiens) (UniProt Q15746); test: Inhibition of smooth muscle MLCK at 1 uM relative to control; type: tissue-based; details: Muscle tissue
[24] = Inhibition of p38S at 1 uM relative to control
[25] = molecular target: Serine/threonine-protein kinase pim-1 (Homo sapiens) (UniProt P11309); test: Inhibition of PIM1 at 1 uM relative to control
Chain of Serine/threonine-protein kinase pim-1 (Homo sapiens) (P11309 whole entry, looked up): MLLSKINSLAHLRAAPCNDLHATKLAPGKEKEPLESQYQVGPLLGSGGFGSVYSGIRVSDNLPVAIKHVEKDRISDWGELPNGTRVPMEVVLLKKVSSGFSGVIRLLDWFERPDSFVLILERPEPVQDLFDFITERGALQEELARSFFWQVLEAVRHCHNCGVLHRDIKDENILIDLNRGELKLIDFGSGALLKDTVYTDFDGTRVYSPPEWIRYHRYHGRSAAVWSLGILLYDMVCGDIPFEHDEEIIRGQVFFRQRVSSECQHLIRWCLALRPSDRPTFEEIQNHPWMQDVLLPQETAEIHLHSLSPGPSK

| residual activity [1] [%] | IC50 [2] [nM] | residual activity [3] [%] | residual activity [4] [%] | residual activity [5] [%] | residual activity [6] [%] | residual activity [7] [%] | residual activity [8] [%] | residual activity [9] [%] | residual activity [10] [%] | residual activity [11] [%] | residual activity [12] [%] | residual activity [13] [%] | residual activity [14] [%] | residual activity [15] [%] | residual activity [16] [%] | residual activity [17] [%] | residual activity [18] [%] | residual activity [19] [%] | IC50 [20] [nM] | SMILES | other results |
| --- | --- | --- | --- | --- | --- | --- | --- | --- | --- | --- | --- | --- | --- | --- | --- | --- | --- | --- | --- | --- | --- |
| 100 | 1300 | 100 | 100 | 50 | 75 | 75 | 100 | 100 | 100 | < 25 | 100 | < 25 | 100 | 100 | 75 | 100 | 100 | 75 | 1 | CSc1cc(Oc2ccnc3[nH]c(=O)[nH]c23)ccc1NC(=O)Nc1cccc(C(F)(F)F)c1 | residual activity [21]: 100%; residual activity [22]: 100%; residual activity [23]: 100%; residual activity [24]: 50%; residual activity [25]: 100% |
| 100 | 214 | 100 | 100 | 100 | 75 | 75 | 75 | 100 | 100 | < 25 | 100 | < 25 | 100 | 50 | 75 | 100 | 100 | 100 | 37 | O=C(Nc1cc(C(F)(F)F)ccc1F)Nc1ccc(Oc2ccnc3[nH]c(=O)[nH]c23)c2ccccc12 | residual activity [21]: 75%; residual activity [22]: 100%; residual activity [23]: 100%; residual activity [24]: 75%; residual activity [25]: 75% |
| 75 | 19300 | 100 | 75 | 75 | 75 | 75 | 75 | 75 | 100 | < 25 | 100 | 50 | 100 | < 25 | 75 | 75 | 75 | 75 | 79 | CC(C)(C)c1cccc(NC(=O)Nc2ccc(Oc3ccnc4[nH]c(=O)[nH]c34)c3ccccc23)c1 | residual activity [21]: 75%; residual activity [22]: 75%; residual activity [23]: 75%; residual activity [24]: 50%; residual activity [25]: 75% |
